Experimental data published in publication PMC9588736 (Cell chemical biology, 2022).
Read-outs that look alike come from different tables or passages of the source. Blank lines part the entries; values can stand above or below the molecule they belong to.

How the values were obtained:
KEAP1 [1] = target: T1, KEAP1 (Homo sapiens, UniProt Q14145); assay: KEAP1-NRF2 displacement TR-FRET assay; format: binding
Target sequence in this assay (Q14145 321-609): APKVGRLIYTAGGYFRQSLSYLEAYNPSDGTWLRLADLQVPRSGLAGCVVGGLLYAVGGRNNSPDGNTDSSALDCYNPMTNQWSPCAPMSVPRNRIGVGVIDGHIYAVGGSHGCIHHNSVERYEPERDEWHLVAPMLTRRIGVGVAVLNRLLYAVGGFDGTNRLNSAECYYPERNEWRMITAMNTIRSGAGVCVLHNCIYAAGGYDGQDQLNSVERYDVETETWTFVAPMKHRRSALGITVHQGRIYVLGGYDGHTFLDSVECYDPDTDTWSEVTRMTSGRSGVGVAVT

KEAP1-BRD4BD2 = KEAP1-BRD4BD2 (Homo sapiens, UniProt O60885+Q14145); assay: KEAP1-BRD4BD2 dimerization TR-FRET assay; format: biochemical
Summary of the method: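 TR-FRET mix: 200 nM biotinylated human BRD4BD2, 200 nM Alexa Fluor 647-labelled human KEAP1 (residues 321–609, insect-cell expressed, SpyCatcher-labelled) and 2 nM Eu-streptavidin. Buffer was 50 mM Tris pH 8.0, 200 mM NaCl, 0.1% Pluronic F-68, 0.5% BSA and 1 mM TCEP; compound was titrated. After 15 min at room temperature, excitation was 337 nm and the 665/620 nm ratio was read over thirty 200-s cycles. Mean ± SD of ≥3 technical replicates; two independent experiments.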

BRD4 = BRD4 (Homo sapiens, UniProt O60885); assay: Immunoblot of BRD4 degradation in MM.1S cells; format: cell-based; details: for cellular degradation of BRD4, linker library: 16 h
Summary of the method: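 MM.1S cells were treated with test compound for 16 h (24 h in the initial screen). For rescue, cells were pretreated 2 h with 10 μM KEAP1 inhibitor, 10 μM JQ1 or 1 μM MLN4924. Lysates in RIPA were BCA-normalised, run on 4–12% gels and blotted to PVDF with IRDye secondaries. BRD4 bands were quantified relative to β-actin. Two independent experiments.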

KEAP1 [2] = target: T1, KEAP1; assay: Immunoblot of KEAP1 degradation in WT and CRBN−/− MM.1S cells; format: cell-based; details: for KEAP1 degradation in CRBN knockout cells: CRBN−/− MM.1S cells; for KEAP1 degradation in CRBN knockout cells / KEAP1 degradation in wildtype cells: 5 μM, 2-hour treatment; for KEAP1 degradation: MM.1S cells; for KEAP1 degradation in wildtype cells: wildtype MM.1S cells
Target sequence in this assay (Q14145 whole entry): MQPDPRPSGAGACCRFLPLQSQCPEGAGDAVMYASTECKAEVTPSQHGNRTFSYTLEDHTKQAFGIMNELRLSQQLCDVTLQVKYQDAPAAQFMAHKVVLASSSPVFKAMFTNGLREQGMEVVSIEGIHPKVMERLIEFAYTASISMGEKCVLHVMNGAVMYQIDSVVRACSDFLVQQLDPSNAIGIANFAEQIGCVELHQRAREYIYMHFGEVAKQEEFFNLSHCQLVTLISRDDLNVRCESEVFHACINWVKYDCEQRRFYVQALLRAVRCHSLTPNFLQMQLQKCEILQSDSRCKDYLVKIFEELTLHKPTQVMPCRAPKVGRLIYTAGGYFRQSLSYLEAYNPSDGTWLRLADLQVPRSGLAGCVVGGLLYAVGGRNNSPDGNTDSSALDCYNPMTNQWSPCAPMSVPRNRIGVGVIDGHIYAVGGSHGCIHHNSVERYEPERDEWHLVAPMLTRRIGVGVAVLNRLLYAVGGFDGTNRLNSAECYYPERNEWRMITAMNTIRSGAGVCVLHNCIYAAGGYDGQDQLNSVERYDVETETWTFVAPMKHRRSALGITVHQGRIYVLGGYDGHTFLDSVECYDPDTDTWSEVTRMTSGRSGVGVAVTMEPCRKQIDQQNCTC

CRBN = CRBN (Homo sapiens, UniProt Q96SW2); assay: Immunoblot of CRBN in MM.1S cells; format: cell-based
OVCAR8 cells = assay: Proteomics profiling of KEAP1-CRBN PROTACs; format: cell-based, human; details: legend: MM.1S cells, 5 h, 5 μM
MM.1S cells = assay: Antiproliferation assay; format: cell-based; details: Homo sapiens, MM1.S, 72 h, read-out: anti-proliferative effect
Summary of the method: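 MM.1S cells (RPMI, 10% FBS, 1% Pen/Strep, 37°C, 5% CO2) seeded at 10000 cells/well and grown 12 h, then exposed to test compound for 72 h. Viability read by CellTiter-Glo luminescence. Dose-response curves fitted by non-linear regression. Mean ± SEM of three technical replicates; representative of two independent experiments.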

Chain of KEAP1-BRD4BD2 (Q14145 321-609 limits assumed, other chains not shown): as the sequence (Q14145 321-609) above
Chain of CRBN (Q96SW2 whole entry): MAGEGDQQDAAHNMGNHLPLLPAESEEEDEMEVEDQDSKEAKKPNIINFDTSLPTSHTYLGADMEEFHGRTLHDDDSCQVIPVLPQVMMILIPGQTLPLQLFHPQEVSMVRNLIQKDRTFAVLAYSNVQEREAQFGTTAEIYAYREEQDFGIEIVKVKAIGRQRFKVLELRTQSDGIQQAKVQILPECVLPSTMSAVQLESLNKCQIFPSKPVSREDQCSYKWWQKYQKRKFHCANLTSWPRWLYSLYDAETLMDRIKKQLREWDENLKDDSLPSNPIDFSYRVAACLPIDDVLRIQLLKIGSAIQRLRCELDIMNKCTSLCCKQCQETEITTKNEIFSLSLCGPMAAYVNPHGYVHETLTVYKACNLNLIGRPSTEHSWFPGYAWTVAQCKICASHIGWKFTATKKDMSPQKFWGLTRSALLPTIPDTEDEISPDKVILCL

- KEAP1 degradation in CRBN knockout cells (KEAP1 [2]): not CRBN^−/− MM.1S cells
- KEAP1 degradation (KEAP1 [2]): rapid degradation of KEAP1
- KEAP1 degradation in wildtype cells (KEAP1 [2]): observed KEAP1 degradation
- effect on CRBN (CRBN): spared CRBN
SMILES: COc1cc([C@@H](CC(=O)O)c2ccc(C)c(CN3C[C@@H](C)Oc4cc(CCCCCCNC(=O)COc5cc6c7c(cccc7c5)C(=O)N(C5CCC(=O)NC5=O)C6=O)ccc4S3(=O)=O)c2)cc2nnn(C)c12 (stereo partly drawn) [NJH-04–087, (3S)-3-(3-(((4R)-7-(6-(2-((2-(2,6-dioxopiperidin-3-yl)-1,3-dioxo-2,3-dihydro-1H-benzo[de]isoquinolin-5-yl)oxy)acetamido)hexyl)-4-methyl-1,1-dioxido-3,4-dihydro-2H-benzo[b][1,4,5]oxathiazepin-2-yl)methyl)-4-methylphenyl)-3-(7-methoxy-1-methyl-1H-benzo[d][1,2,3]triazol-5-yl)propanoic acid]
- selectivity of degradation across the proteome (OVCAR8 cells): selective for inducing degradation of KEAP1 across the proteome and does not degrade any zinc finger proteins

- KEAP1 degradation, negative control (KEAP1 [2]; WT MM.1S cells, 4 h): did not induce KEAP1 degradation
SMILES: COc1cc([C@@H](CC(=O)O)c2ccc(C)c(CN3C[C@@H](C)Oc4cc(CCCCCCNC(=O)COc5cc6c7c(cccc7c5)C(=O)N(C5CCC(=O)N(C)C5=O)C6=O)ccc4S3(=O)=O)c2)cc2nnn(C)c12 (stereo partly drawn) [NJH-04–202, (3S)-3-(7-methoxy-1-methyl-1H-benzo[d][1,2,3]triazol-5-yl)-3-(4-methyl-3-(((4R)-4-methyl-7-(6-(2-((2-(1-methyl-2,6-dioxopiperidin-3-yl)-1,3-dioxo-2,3-dihydro-1H-benzo[de]isoquinolin-5-yl)oxy)acetamido)hexyl)-1,1-dioxido-3,4-dihydro-2H-benzo[b][1,4,5]oxathiazepin-2-yl)methyl)phenyl)propanoic acid]

- KEAP1 binding / engagement in TR-FRET Nrf2 peptide displacement assay (KEAP1 [1]): did not bind KEAP1
- activity at prolonged timepoints (BRD4): inactive even at prolonged timepoints
- BRD4 degradation, negative control (BRD4; MM.1S cells, 16-hour treatment at 0.1, 1, and 10 μM): did not result in degradation of BRD4
- IC50 (MM.1S cells): > 10000 nM
SMILES: CCOC(=O)C[C@@H](c1ccc(C)c(CN2C[C@@H](C)Oc3cc(CCCCCCNC(=O)C[C@@H]4N=C(c5ccc(Cl)cc5)c5c(sc(C)c5C)-n5c(C)nnc54)ccc3S2(=O)=O)c1)c1cc(OC)c2c(c1)nnn2C [NJH-05–146, Ethyl (S)-3-(3-(((R)-7-(6-(2-((S)-4-(4-chlorophenyl)-2,3,9-trimethyl-6H-thieno[3,2-f][1,2,4]triazolo[4,3-a][1,4]diazepin-6-yl)acetamido)hexyl)-4-methyl-1,1-dioxido-3,4-dihydro-2H-benzo[b][1,4,5]oxathiazepin-2-yl)methyl)-4-methylphenyl)-3-(7-methoxy-1-methyl-1H-benzo[d][1,2,3]triazol-5-yl)propanoate]

More lines, now with the values behind:

SMILES: COc1cc(C(CC(=O)O)c2ccc(C)c(CN(C)S(=O)(=O)c3ccc(OCCCCCCNC(=O)C[C@@H]4N=C(c5ccc(Cl)cc5)c5c(sc(C)c5C)-n5c(C)nnc54)cc3)c2)cc2nnn(C)c12 (stereo partly drawn) [DGY-05–089, 3-(3-(((4-((6-(2-((S)-4-(4-chlorophenyl)-2,3,9-trimethyl-6H-thieno[3,2-f][1,2,4]triazolo[4,3-a][1,4]diazepin-6-yl)acetamido)hexyl)oxy)-N-methylphenyl)sulfonamido)methyl)-4-methylphenyl)-3-(7-methoxy-1-methyl-1H-benzo[d][1,2,3]triazol-5-yl)propanoic acid]
- IC50 (KEAP1 [1]; read-out: IC50, KEAP1-NRF2 TR-FRET displacement): 147 nM
- KEAP1-BRD4BD2 ternary complex formation / dimerization (KEAP1-BRD4BD2): did not induce ternary complex formation
- BRD4 degradation (BRD4; MM.1S cells, 24 h): failed to degrade BRD4

SMILES: COc1cc([C@H](CC(=O)O)c2ccc(C)c(CN3C[C@@H](C)Oc4cc(CCCCCCNC(=O)C[C@@H]5N=C(c6ccc(Cl)cc6)c6c(sc(C)c6C)-n6c(C)nnc65)ccc4S3(=O)=O)c2)cc2nnn(C)c12 [DGY-06–177-pk1, (R)-3-(3-(((R)-7-(6-(2-((S)-4-(4-chlorophenyl)-2,3,9-trimethyl-6H-thieno[3,2-f][1,2,4]triazolo[4,3-a][1,4]diazepin-6-yl)acetamido)hexyl)-4-methyl-1,1-dioxido-3,4-dihydro-2H-benzo[b][1,4,5]oxathiazepin-2-yl)methyl)-4-methylphenyl)-3-(7-methoxy-1-methyl-1H-benzo[d][1,2,3]triazol-5-yl)propanoic acid]
- concentration at which KEAP1-BRD4BD2 dimerization is induced (KEAP1-BRD4BD2): ~ 10 μM

SMILES: COc1cc([C@@H](CC(=O)O)c2ccc(C)c(CN3C[C@@H](C)Oc4cc(CCCOCCNC(=O)C[C@@H]5N=C(c6ccc(Cl)cc6)c6c(sc(C)c6C)-n6c(C)nnc65)ccc4S3(=O)=O)c2)cc2nnn(C)c12 [NJH-05–141, (S)-3-(3-(((R)-7-(3-(2-(2-((S)-4-(4-chlorophenyl)-2,3,9-trimethyl-6H-thieno[3,2-f][1,2,4]triazolo[4,3-a][1,4]diazepin-6-yl)acetamido)ethoxy)propyl)-4-methyl-1,1-dioxido-3,4-dihydro-2H-benzo[b][1,4,5]oxathiazepin-2-yl)methyl)-4-methylphenyl)-3-(7-methoxy-1-methyl-1H-benzo[d][1,2,3]triazol-5-yl)propanoic acid]
- cellular degradation of BRD4, linker library (BRD4; MM.1S cells): showed cellular degradation of BRD4 to a similar level to DGY-06–177-pk2

SMILES: COc1cc([C@@H](CC(=O)O)c2ccc(C)c(CN3C[C@@H](C)Oc4cc(CCCCCCNC(=O)COc5cccc6c5C(=O)N(C5CCC(=O)NC5=O)C6=O)ccc4S3(=O)=O)c2)cc2nnn(C)c12 (stereo partly drawn) [NJH-04–086, (3S)-3-(3-(((4R)-7-(6-(2-((2-(2,6-dioxopiperidin-3-yl)-1,3-dioxoisoindolin-4-yl)oxy)acetamido)hexyl)-4-methyl-1,1-dioxido-3,4-dihydro-2H-benzo[b][1,4,5]oxathiazepin-2-yl)methyl)-4-methylphenyl)-3-(7-methoxy-1-methyl-1H-benzo[d][1,2,3]triazol-5-yl)propanoic acid]
- KEAP1 degradation in CRBN knockout cells (KEAP1 [2]): not CRBN^−/− MM.1S cells
- KEAP1 degradation (KEAP1 [2]): rapid degradation of KEAP1
- KEAP1 degradation in wildtype cells (KEAP1 [2]): observed KEAP1 degradation
- effect on CRBN (CRBN): spared CRBN
- selectivity of degradation across the proteome (OVCAR8 cells): clear degradation of KEAP1 and a few zinc finger proteins

SMILES: COc1cc(C(CC(=O)O)c2ccc(C)c(CN3C[C@@H](C)Oc4cc(CCCCCCNC(=O)C[C@@H]5N=C(c6ccc(Cl)cc6)c6c(sc(C)c6C)-n6c(C)nnc65)ccc4S3(=O)=O)c2)cc2nnn(C)c12 (mixture of isomers) [DGY-06–177, 3-(3-(((R)-7-(6-(2-((S)-4-(4-chlorophenyl)-2,3,9-trimethyl-6H-thieno[3,2-f][1,2,4]triazolo[4,3-a][1,4]diazepin-6-yl)acetamido)hexyl)-4-methyl-1,1-dioxido-3,4-dihydro-2H-benzo[b][1,4,5]oxathiazepin-2-yl)methyl)-4-methylphenyl)-3-(7-methoxy-1-methyl-1H-benzo[d][1,2,3]triazol-5-yl)propanoic acid]
- IC50 (KEAP1 [1]): 145 nM
- concentration at which KEAP1-BRD4BD2 dimerization is promoted (KEAP1-BRD4BD2): approximately 100 nM
- concentration at which hook effect is exhibited (BRD4; MM.1S cells, 24 h): 5 µM
- concentration of maximal BRD4 degradation (BRD4; MM.1S cells, 24 h): 1 µM

SMILES: COc1cc([C@@H](CC(=O)O)c2ccc(C)c(CN3C[C@@H](C)Oc4cc(CCCCNC(=O)C[C@@H]5N=C(c6ccc(Cl)cc6)c6c(sc(C)c6C)-n6c(C)nnc65)ccc4S3(=O)=O)c2)cc2nnn(C)c12 [NJH-05–138, (S)-3-(3-(((R)-7-(4-(2-((S)-4-(4-chlorophenyl)-2,3,9-trimethyl-6H-thieno[3,2-f][1,2,4]triazolo[4,3-a][1,4]diazepin-6-yl)acetamido)butyl)-4-methyl-1,1-dioxido-3,4-dihydro-2H-benzo[b][1,4,5]oxathiazepin-2-yl)methyl)-4-methylphenyl)-3-(7-methoxy-1-methyl-1H-benzo[d][1,2,3]triazol-5-yl)propanoic acid]
- cellular degradation of BRD4, linker library (BRD4; MM.1S cells): showed cellular degradation of BRD4 to a similar level to DGY-06–177-pk2
